≈ marks a conversion by molar mass, not a printed value.
Assays:
CHO-K1 = experiment: Cytotoxicity against CHOK1 cells assessed as reduction in cell viability; assay type: cell-based; settings: Cricetulus griseus
[1] = test system: Mycobacterium tuberculosis; experiment: Antimycobacterial activity against Mycobacterium tuberculosis H37Rv; assay type: functional
Summary of the method: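 Drug-sensitive M. tuberculosis H37Rv grown in a glycerol-containing medium; MIC99 is the minimum concentration that inhibits growth of 99% of the bacterial population.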

SMILES	IC50 (CHO-K1)	MIC99 [1]
CC(=O)O[C@H]1C[C@@]2(C)[C@@H](C[C@@H](O)[C@H]3[C@@]4(C)CC[C@@H](O)[C@@H](C)[C@@H]4CC[C@@]32C)/C1=C(\CCC=C(C)C)c1n[nH]c(=S)o1	70 µM	80 µM (≈ 45.8 µg/mL)
CCCc1noc(/C(CCC=C(C)C)=C2\[C@@H](OC(C)=O)C[C@@]3(C)[C@H]2C[C@@H](O)[C@H]2[C@@]4(C)CC[C@@H](O)[C@@H](C)[C@@H]4CC[C@@]23C)n1	68.2 µM	80 µM (≈ 46.6 µg/mL)
CC(=O)O[C@H]1C[C@@]2(C)[C@@H](C[C@@H](O)[C@H]3[C@@]4(C)CC[C@@H](O)[C@@H](C)[C@@H]4CC[C@@]32C)/C1=C(\CCC=C(C)C)c1nc(C)no1	47.8 µM	> 125 µM
CCCS(=O)(=O)NNC(=O)/C(CCC=C(C)C)=C1\[C@@H](OC(C)=O)C[C@@]2(C)[C@H]1C[C@@H](O)[C@H]1[C@@]3(C)CC[C@@H](O)[C@@H](C)[C@@H]3CC[C@@]12C	79.7 µM	40 µM (≈ 25.5 µg/mL)
CC(=O)O[C@H]1C[C@@]2(C)[C@@H](C[C@@H](O)[C@H]3[C@@]4(C)CC[C@@H](O)[C@@H](C)[C@@H]4CC[C@@]32C)/C1=C(\CCC=C(C)C)C(=O)NNS(=O)(=O)c1ccc(C)cc1	48.2 µM	> 125 µM
CC(=O)O[C@H]1C[C@@]2(C)[C@@H](C[C@@H](O)[C@H]3[C@@]4(C)CC[C@@H](O)[C@@H](C)[C@@H]4CC[C@@]32C)/C1=C(\CCC=C(C)C)C(=O)NNS(=O)(=O)c1ccc(Cl)cc1	53.2 µM	> 125 µM
CC(=O)O[C@H]1C[C@@]2(C)[C@@H](C[C@@H](O)[C@H]3[C@@]4(C)CC[C@@H](O)[C@@H](C)[C@@H]4CC[C@@]32C)/C1=C(\CCC=C(C)C)c1n[nH]c(=O)o1	82 µM	80 µM (≈ 44.5 µg/mL)
CCCCS(=O)(=O)NNC(=O)/C(CCC=C(C)C)=C1\[C@@H](OC(C)=O)C[C@@]2(C)[C@H]1C[C@@H](O)[C@H]1[C@@]3(C)CC[C@@H](O)[C@@H](C)[C@@H]3CC[C@@]12C	49.9 µM	> 125 µM
CC(=O)O[C@H]1C[C@@]2(C)[C@@H](C[C@@H](O)[C@H]3[C@@]4(C)CC[C@@H](O)[C@@H](C)[C@@H]4CC[C@@]32C)/C1=C(\CCC=C(C)C)c1nc(-c2ccc(F)cc2)no1	77.4 µM	> 125 µM
CCc1noc(/C(CCC=C(C)C)=C2\[C@@H](OC(C)=O)C[C@@]3(C)[C@H]2C[C@@H](O)[C@H]2[C@@]4(C)CC[C@@H](O)[C@@H](C)[C@@H]4CC[C@@]23C)n1	71.7 µM	> 125 µM
CCCCCCC(=O)O[C@@H]1CC[C@@]2(C)[C@@H](CC[C@@]3(C)[C@H]2[C@H](O)C[C@H]2/C(=C(\CCC=C(C)C)C(=O)O)[C@@H](OC(C)=O)C[C@@]23C)[C@@H]1C	36.2 µM	5 µM (≈ 3.14 µg/mL)
CO[C@H]1C[C@@]2(C)[C@@H](C[C@@H](O)[C@H]3[C@@]4(C)CC[C@@H](O)[C@@H](C)[C@@H]4CC[C@@]32C)/C1=C(\CCC=C(C)C)C(=O)O	29 µM	18.7 µM (≈ 9.14 µg/mL)
CC(=O)O[C@H]1C[C@@]2(C)[C@@H](C[C@@H](O)[C@H]3[C@@]4(C)CC[C@@H](O)[C@@H](C)[C@@H]4CC[C@@]32C)/C1=C(\CCCC(C)C)C(=O)NNS(C)(=O)=O	97.8 µM	10 µM (≈ 6.11 µg/mL)
CC(=O)O[C@H]1C[C@@]2(C)[C@@H](C[C@@H](O)[C@H]3[C@@]4(C)CC/C(=N\O)[C@@H](C)[C@@H]4CC[C@@]32C)/C1=C(\CCC=C(C)C)C(=O)O	164 µM	2.5 µM (≈ 1.32 µg/mL)
CC(C)=CCC/C(C(=O)NNS(C)(=O)=O)=C1/[C@@H](O)C[C@@]2(C)[C@H]1C[C@@H](O)[C@H]1[C@@]3(C)CC[C@@H](O)[C@@H](C)[C@@H]3CC[C@@]12C	32 µM	40 µM (≈ 22.7 µg/mL)
CCO[C@H]1C[C@@]2(C)[C@@H](C[C@@H](O)[C@H]3[C@@]4(C)CC[C@@H](O)[C@@H](C)[C@@H]4CC[C@@]32C)/C1=C(\CCC=C(C)C)C(=O)O	48.1 µM	0.8 µM (≈ 0.402 µg/mL)
CC(=O)O[C@H]1C[C@@]2(C)[C@@H](C[C@@H](O)[C@H]3[C@@]4(C)CC[C@@H](O)[C@@H](C)[C@@H]4CC[C@@]32C)/C1=C(\CCC=C(C)C)C(=O)O [FUSIDIC ACID]	> 194 µM	0.6 µM (≈ 0.31 µg/mL)

Source: ChEMBL document CHEMBL4725234, “Structure-activity relationship analyses of fusidic acid derivatives highlight crucial role of the C-21 carboxylic acid moiety to its anti-mycobacterial activity” (Bioorg Med Chem, 2020)
